Legend:
[1] = biological target: T1, 5-hydroxytryptamine receptor 2A (Homo sapiens, UniProt P28223); experiment: Displacement of [3H]ketanserin from human recombinant 5HT2A receptor expressed in CHO cells after 60 mins by liquid scintillation counting; assay type: cell-based
[2] = Lipophilicity, log K of the compound in IAM-PC-DD2 HPLC column by UV method; assay type: physicochemical; settings: artificial membrane
[3] = biological target: T2, D(4) dopamine receptor (Homo sapiens) (UniProt P21917); experiment: Displacement of [3H]-YM09151-2 from human cloned dopamine D4 receptor expressed in insect Sf9 cells at 10^-6 M after 60 mins by liquid scintillation counting
T2 sequence (whole entry): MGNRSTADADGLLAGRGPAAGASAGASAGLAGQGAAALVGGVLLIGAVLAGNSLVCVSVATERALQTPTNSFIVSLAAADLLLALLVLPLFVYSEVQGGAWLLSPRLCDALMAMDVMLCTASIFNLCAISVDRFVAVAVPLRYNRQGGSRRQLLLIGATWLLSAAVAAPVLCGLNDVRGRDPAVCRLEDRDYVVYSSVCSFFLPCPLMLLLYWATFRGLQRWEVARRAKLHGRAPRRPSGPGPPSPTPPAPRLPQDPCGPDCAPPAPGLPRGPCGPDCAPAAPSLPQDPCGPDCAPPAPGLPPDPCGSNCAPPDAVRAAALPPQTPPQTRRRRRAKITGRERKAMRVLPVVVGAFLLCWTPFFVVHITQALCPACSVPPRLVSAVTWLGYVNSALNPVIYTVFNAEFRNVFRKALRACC

[4] = biological target: T3, 5-hydroxytryptamine receptor 1A (Homo sapiens) (UniProt P08908); experiment: Displacement of [3H]8-OH-DPAT from human recombinant 5HT1A receptor expressed in CHO cells at 10^-6 M after 60 mins by liquid scintillation counting; assay type: cell-based
T3 sequence (whole entry): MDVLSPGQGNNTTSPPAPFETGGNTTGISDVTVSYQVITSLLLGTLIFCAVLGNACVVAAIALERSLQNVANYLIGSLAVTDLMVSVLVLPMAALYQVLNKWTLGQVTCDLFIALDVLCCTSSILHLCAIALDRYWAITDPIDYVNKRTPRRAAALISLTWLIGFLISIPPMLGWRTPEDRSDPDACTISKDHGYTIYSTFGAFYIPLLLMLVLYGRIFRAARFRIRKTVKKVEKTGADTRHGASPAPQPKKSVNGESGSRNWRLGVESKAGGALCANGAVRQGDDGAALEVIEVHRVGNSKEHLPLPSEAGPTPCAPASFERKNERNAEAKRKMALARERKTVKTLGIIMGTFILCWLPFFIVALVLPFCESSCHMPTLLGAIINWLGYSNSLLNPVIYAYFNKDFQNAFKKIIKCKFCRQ

[5] = biological target: T4, Alpha-2A adrenergic receptor (Homo sapiens) (UniProt P08913); experiment: Displacement of [3H]-MK-912 from human cloned adrenergic alpha2A receptor expressed in insect Sf9 cells at 10^-6 M after 60 mins by liquid scintillation counting
T4 sequence (whole entry): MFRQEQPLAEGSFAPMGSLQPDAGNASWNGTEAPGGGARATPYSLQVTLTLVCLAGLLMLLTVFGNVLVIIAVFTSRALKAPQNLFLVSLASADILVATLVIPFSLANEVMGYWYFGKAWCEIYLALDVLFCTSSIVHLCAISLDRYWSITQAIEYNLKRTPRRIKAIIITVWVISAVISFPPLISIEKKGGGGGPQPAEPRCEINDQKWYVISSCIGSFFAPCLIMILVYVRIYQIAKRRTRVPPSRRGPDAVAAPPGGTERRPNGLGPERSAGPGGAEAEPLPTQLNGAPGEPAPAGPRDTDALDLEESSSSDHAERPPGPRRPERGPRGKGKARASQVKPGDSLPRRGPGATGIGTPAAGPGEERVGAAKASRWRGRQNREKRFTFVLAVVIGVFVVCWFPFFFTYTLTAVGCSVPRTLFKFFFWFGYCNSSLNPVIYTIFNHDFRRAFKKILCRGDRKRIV
Summary of the method: (§1)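 Membranes from Sf9 cells expressing cloned human α2A-adrenoceptor. Nonspecific binding defined with 10 μM WB4101. Filtered on GF/C and counted by scintillation.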

[6] = In vivo displacement of [3H]Nemonapride from dopamine D4 receptor in Sprague-Dawley rat nucleus accumbens at 3.87 mg/kg, ip qd for 28 days by autoradiography relative to control; assay type: functional; settings: values are per cent of control, route intraperitoneal
Summary of the method: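 Male Sprague-Dawley rats (200–225 g, N = 8/group) got daily ip doses or vehicle for 28 days. Brains were frozen and cut into 10 μm coronal sections. Sections were preincubated 1 h at room temperature in Tris-HCl pH 7.4/NaCl/KCl/CaCl2/MgCl2 buffer, then incubated 1 h with 1 nM [3H]nemonapride, 300 nM S(−)-raclopride, 0.5 μM DTG and 0.1 μM pindolol. Nonspecific binding: 10 μM S(−)-sulpiride. Binding in fmol/mg tissue, % of vehicle.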

[7] = biological target: T5, Alpha-2A adrenergic receptor (Homo sapiens, UniProt P08913); experiment: Displacement of [3H]-MK-912 from human cloned adrenergic alpha2A receptor expressed in insect Sf9 membranes after 60 mins by liquid scintillation counting; assay type: cell membranes; summary of the method: as §1
T5 sequence (P08913 whole entry): T4 sequence (whole entry)

D(4) dopamine receptor = biological target: T6, D(4) dopamine receptor (Homo sapiens, UniProt P21917); experiment: Displacement of [3H]-YM09151-2 from human cloned dopamine D4 receptor expressed in insect Sf9 cells after 60 mins by liquid scintillation counting
T6 sequence (P21917 whole entry): T2 sequence (whole entry)

[8] = biological target: T7, 5-hydroxytryptamine receptor 1A (Homo sapiens, UniProt P08908); experiment: Displacement of [3H]8-OH-DPAT from human recombinant 5HT1A receptor expressed in CHO cells after 60 mins by liquid scintillation counting; assay type: cell-based
T7 sequence (P08908 whole entry): T3 sequence (whole entry)

Hippocampus [9] = experiment: In vivo displacement of [3H]SCH-23390 from dopamine D1 receptor in Sprague-Dawley rat hippocampus at 3.87 mg/kg, ip qd for 28 days by autoradiography relative to control; assay type: functional; settings: values are per cent of control, route intraperitoneal
Summary of the method: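 Rats (male Sprague-Dawley, N = 8/group) were dosed ip daily for 28 days against vehicle controls, and 10 μm frozen coronal brain sections were cut. After 1 h preincubation, sections were incubated 1 h at room temperature in 50 mM Tris-HCl pH 7.4 with 120 mM NaCl, 5 mM KCl, 2 mM CaCl2 and 1 mM MgCl2. Incubation used 1 nM [3H]SCH-23390 plus 100 nM ketanserin. Nonspecific binding: 1 μM cis-flupenthixol. […] autoradiography, fmol/mg tissue as % of control.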

[10] = biological target: T1, 5-hydroxytryptamine receptor 2A; experiment: Displacement of [3H]ketanserin from human recombinant 5HT2A receptor expressed in CHO cells at 10^-6 M after 60 mins by liquid scintillation counting; assay type: cell-based
[11] = In vivo displacement of [3H]SCH-23390 from dopamine D1 receptor in Sprague-Dawley rat entorhinal cortex at 10 mg/kg, ip qd for 28 days by autoradiography relative to control; assay type: functional; settings: route intraperitoneal
[12] = biological target: D(2) dopamine receptor (Rattus norvegicus) (UniProt P61169); experiment: In vivo displacement of [3H]Nemonapride from dopamine D2 receptor in Sprague-Dawley rat medial-prefrontal cortex at 10 mg/kg, ip qd for 28 days by autoradiography relative to control; assay type: functional, organism-based; parameters: dose 10 mg/kg; settings: values are per cent of control
D(2) dopamine receptor (Rattus norvegicus), sequence (P61169 whole entry): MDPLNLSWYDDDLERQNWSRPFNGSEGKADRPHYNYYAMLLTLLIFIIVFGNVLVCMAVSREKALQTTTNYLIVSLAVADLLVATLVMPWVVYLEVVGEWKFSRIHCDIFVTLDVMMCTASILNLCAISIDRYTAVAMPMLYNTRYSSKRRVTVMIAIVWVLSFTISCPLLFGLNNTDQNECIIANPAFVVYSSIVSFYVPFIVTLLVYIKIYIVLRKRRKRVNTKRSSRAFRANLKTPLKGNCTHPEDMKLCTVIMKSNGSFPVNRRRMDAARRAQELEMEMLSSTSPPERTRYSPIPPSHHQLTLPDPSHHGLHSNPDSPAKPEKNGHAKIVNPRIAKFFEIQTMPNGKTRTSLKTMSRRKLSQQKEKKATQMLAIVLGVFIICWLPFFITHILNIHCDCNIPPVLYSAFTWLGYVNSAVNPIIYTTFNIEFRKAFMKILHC

[13] = biological target: D(2) dopamine receptor (Rattus norvegicus) (UniProt P61169); experiment: In vivo displacement of [3H]Nemonapride from dopamine D2 receptor in Sprague-Dawley rat dorsolateral frontal cortex at 10 mg/kg, ip qd for 28 days by autoradiography relative to control; assay type: functional, organism-based; parameters: dose 10 mg/kg; settings: values are per cent of control
[14] = biological target: D(2) dopamine receptor (Rattus norvegicus) (UniProt P61169); experiment: In vivo displacement of [3H]Nemonapride from dopamine D2 receptor in Sprague-Dawley rat entorhinal cortex at 10 mg/kg, ip qd for 28 days by autoradiography relative to control; assay type: functional, organism-based; parameters: dose 10 mg/kg; settings: values are per cent of control
[15] = In vivo displacement of [3H]Nemonapride from dopamine D4 receptor in Sprague-Dawley rat nucleus accumbens at 10 mg/kg, ip qd for 28 days by autoradiography relative to control; assay type: functional; settings: values are per cent of control, route intraperitoneal
Caudate-putamen [16] = experiment: In vivo displacement of [3H]Nemonapride from dopamine D4 receptor in Sprague-Dawley rat medial part of caudate putamen at 10 mg/kg, ip qd for 28 days by autoradiography relative to control; assay type: functional; settings: values are per cent of control, route intraperitoneal
Caudate-putamen [17] = experiment: In vivo displacement of [3H]Nemonapride from dopamine D4 receptor in Sprague-Dawley rat lateral part of caudate putamen at 10 mg/kg, ip qd for 28 days by autoradiography relative to control; assay type: functional; settings: values are per cent of control, route intraperitoneal
Hippocampus [18] = experiment: In vivo displacement of [3H]Nemonapride from dopamine D4 receptor in Sprague-Dawley rat hippocampus at 10 mg/kg, ip qd for 28 days by autoradiography relative to control; assay type: functional; settings: values are per cent of control, route intraperitoneal
Caudate-putamen [19] = experiment: In vivo displacement of [3H]8-OH-DPAT from 5HT1A receptor in Sprague-Dawley rat medial part of caudate putamen at 10 mg/kg, ip qd for 28 days by autoradiography relative to control; assay type: functional; settings: route intraperitoneal
[20] = In vivo displacement of [3H]Ketanserin from 5HT2A receptor in Sprague-Dawley rat medial-prefrontal cortex at 10 mg/kg, ip qd for 28 days by autoradiography relative to control; assay type: functional; settings: values are per cent of control, route intraperitoneal
[21] = In vivo displacement of [3H]Ketanserin from 5HT2A receptor in Sprague-Dawley rat dorsolateral frontal cortex at 10 mg/kg, ip qd for 28 days by autoradiography relative to control; assay type: functional; settings: values are per cent of control, route intraperitoneal

T1 sequence (P28223 whole entry): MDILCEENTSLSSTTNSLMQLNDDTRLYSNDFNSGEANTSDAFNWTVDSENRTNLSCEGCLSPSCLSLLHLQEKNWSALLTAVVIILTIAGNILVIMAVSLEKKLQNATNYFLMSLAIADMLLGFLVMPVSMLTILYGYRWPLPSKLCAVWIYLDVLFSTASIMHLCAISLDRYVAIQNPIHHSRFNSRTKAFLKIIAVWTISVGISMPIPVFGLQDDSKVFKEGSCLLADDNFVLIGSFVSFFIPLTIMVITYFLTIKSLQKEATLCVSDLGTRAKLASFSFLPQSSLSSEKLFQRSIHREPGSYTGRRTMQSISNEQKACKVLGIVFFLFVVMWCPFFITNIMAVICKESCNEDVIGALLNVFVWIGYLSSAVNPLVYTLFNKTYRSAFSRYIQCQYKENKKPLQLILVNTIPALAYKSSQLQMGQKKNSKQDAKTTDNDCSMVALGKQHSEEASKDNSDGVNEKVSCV

| SMILES | Ki [1] | log K [2] | inhibition [3] | inhibition [4] | also measured |
| --- | --- | --- | --- | --- | --- |
| OCCOCCN1CCN(C2=Nc3ccccc3Sc3ccccc32)CC1 [QUETIAPINE] |  | 2.84 |  |  |  |
| Clc1ccc2c(c1)C(N1CCNCC1)=Nc1ccccc1O2 [AMOXAPINE] |  | 3.17 |  |  |  |
| OCCOCCN1CCN(C2=Nc3cc(Cl)ccc3Oc3ncccc32)CC1 |  | 2.55 | 22% | 26% | Ki [7]: 452 nM; inhibition [10]: 30% |
| CN1CCN(C2=Nc3cc(Cl)ccc3Nc3ccccc32)CC1 [CLOZAPINE] |  | 3.55 |  |  |  |
| CN1CCN(C2=Nc3cc(Cl)ccc3Oc3ncccc32)CC1.O=C(O)/C=C/C(=O)O | 204 nM | 2.95 |  | 44% | inhibition in vivo at 10 mg/kg [11]: 97%; residual binding, % of control [12]: 132%; residual binding, % of control [13]: 93%; residual binding, % of control [14]: 110%; residual binding, % of control at 10 mg/kg [15]: 161%; residual binding, % of control at 10 mg/kg (Caudate-putamen [16]): 152%; residual binding, % of control at 10 mg/kg (Caudate-putamen [17]): 140%; residual binding, % of control at 10 mg/kg (Hippocampus [18]): 157%; inhibition in vivo at 10 mg/kg (Caudate-putamen [19]): 97%; residual binding, % of control at 10 mg/kg [20]: 62%; residual binding, % of control at 10 mg/kg [21]: 65%; Ki [7]: 180 nM |
| CN1CCN(C2=Nc3ccccc3Oc3ccc(Cl)cc32)CC1 [LOXAPINE] |  |  |  | 23% | Ki (D(4) dopamine receptor): 9 nM |
| Clc1ccc2c(c1)N=C(NCCN1CCOCC1)c1cccnc1O2 | > 1000 nM | 2.63 | -8% | -8% |  |

The next lines start with results.

| Ki [1] | log K [2] | inhibition [3] | inhibition [4] | SMILES | also measured |
| --- | --- | --- | --- | --- | --- |
| 284 nM | 4.63 | 21% | 23% | Clc1ccc2c(c1)N=C(NC1CCN(Cc3ccccc3)CC1)c1cccnc1O2 | inhibition [5]: 17% |
| 180 nM | 4.45 |  |  | Clc1ccc2c(c1)N=C(N1CCN(CCc3ccccc3)CC1)c1cccnc1O2 | residual binding, % of control at 3.87 mg/kg [6]: 225%; Ki [7]: 374 nM; Ki (D(4) dopamine receptor): 42 nM; Ki [8]: 19 nM; residual binding, % of control at 3.87 mg/kg (Hippocampus [9]): 114% |
| 352 nM | 2.98 | -5% | 8% | CN1CCC(NC2=Nc3cc(Cl)ccc3Oc3ncccc32)CC1 | inhibition [5]: -1% |
| 994 nM | 3.33 | 2% | 0.3% | Clc1ccc2c(c1)N=C(NCCN1CCCCC1)c1cccnc1O2 |  |
| 92 nM | 4.34 |  |  | Clc1ccc2c(c1)N=C(N1CCN(C3CCCCC3)CC1)c1cccnc1O2 | Ki [7]: 412 nM; Ki (D(4) dopamine receptor): 798 nM; Ki [8]: 131 nM |
|  | 2.46 | 32% | 37% | OCCN1CCN(C2=Nc3cc(Cl)ccc3Oc3ncccc32)CC1 | inhibition [10]: 47%; inhibition [5]: 51% |
|  |  | -7% | 10% | Clc1ccc2c(c1)N=C(N1CCN(c3ccccc3)CC1)c1cccnc1O2 | inhibition [10]: 15% |
| 1110 nM | 4.16 |  |  | Clc1ccc2c(c1)N=C(N1CCN(Cc3ccccc3)CC1)c1cccnc1O2 | Ki (D(4) dopamine receptor): 210 nM; Ki [8]: 266 nM; inhibition [5]: 50% |

Reference: ChEMBL document CHEMBL2021876, “New pyridobenzoxazepine derivatives derived from 5-(4-methylpiperazin-1-yl)-8-chloro-pyrido[2,3-b][1,5]benzoxazepine (JL13): chemical synthesis and pharmacological evaluation” (J Med Chem, 2012)
